PGC1a acetyl up: compounds raising PGC1a acetylation signal, primary screen, PGC1a modulator project, cell-based, U2OS, AlphaScreen, signal-increasing mode; overnight; activation, % at 15.6 µM; actives 0.21% (n = 350,000);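 active = every replicate reaching activation of at least 50%, whatever the mean replicate activation; inconclusive = replicates that disagree or another doubt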;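 note: hits raise the AlphaScreen acetylation signal above neutral controls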
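System: flag-PGC1a/GCN5 U2OS cells / Input: 7000 cells/well / Compound: single test concentration per compound / Incubation: overnight compound treatment, 37 °C / Technique: AlphaScreen on lysates with anti-acetyl-lysine antibody, acceptor and donor beads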
G6PC hep suppr: suppressors of forskolin-stimulated G6PC mRNA, dose response, PGC-1a acetylation activator project, cell-based, hepatocytes, RT-qPCR, cherry-picked samples. shares compounds with PGC1a acetyl up. primary mouse hepatocytes. G6PC suppression (normalized activity, % of positive control; higher = more suppression), % at 26 µM. 240 tested, under 10 active;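 active = dose curves showing G6PC suppression whose half-maximal dose is at most twice the top valid dose; inconclusive = flat curves with moderate negative activity, or unreliable fits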;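 note: G6PC expression relative to GAPDH housekeeping gene as delta delta Ct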
PCK1 hep suppr: suppression of PCK1 mRNA in primary hepatocytes, dose response, PGC-1a acetylation activator project, cell-based, primary mouse hepatocytes, RT-qPCR, cherry-pick; shares compounds with PGC1a acetyl up; forskolin-stimulated; PCK1 expression decrease, unspecified at 26 µM; 230 tested, under 10 active; AID 743465, 2014;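 active = compounds lowering PCK1 expression whose fitted half-maximal concentration is at most twice the top tested dose; inconclusive = flat fit with moderate opposite-direction effect, or poor fit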;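 note: higher delta delta Ct means lower PCK1 expression so positive values indicate hits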
PGC1a hep suppr: suppression of PGC-1a mRNA in primary hepatocytes, dose response, PGC-1a acetylation activator project, cell-based, primary mouse hepatocytes, RT-qPCR, cherry-pick; shares compounds with PGC1a acetyl up; PGC-1a mRNA qPCR, forskolin; top dose 26 µM; max activity (PGC-1a expression decrease), %; 240 tested, under 10 active;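 active = compound lowering PGC-1a expression with fitted half-maximal concentration at most twice its top tested dose; inconclusive = flat curve with moderate opposite-direction effect, or poor fit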
Large screens that a line does not name were inactive (follow-up assays come after a bar, where shown). The list is a sample of the results.

Cc1ccc(-c2[nH]ncc2/C=C(\C#N)C(=O)NC2CCCCC2)cc1	none
CS(=O)(=O)N(CC(=O)N1CCN(c2ccccc2)CC1)c1cccc(Br)c1	none
Cc1cccc(N(CC(=O)NC(C)(C)C)C(=O)CNC(=O)c2cccs2)c1	none
NC(=O)c1sc2nc3c(c(-c4cccs4)c2c1N)CCCCC3	none
CC1CC(C)(C)CC(=O)C1C(=O)c1ccccc1 (centres undefined)	none
Cc1ccc2[nH]c(=O)c(CN(Cc3ccc4c(c3)OCO4)Cc3nnnn3C3CCCC3)cc2c1	PGC1a acetyl up 58.3 | G6PC hep suppr inactive | PCK1 hep suppr inactive | PGC1a hep suppr inactive
C[C@@H]1CN([C@@H](C)CO)C(=O)c2c(c3ccccc3n2C)-c2ccccc2CO[C@@H]1CN(C)C(=O)Nc1ccc(F)cc1	PGC1a acetyl up inconclusive | G6PC hep suppr inactive | PCK1 hep suppr inactive | PGC1a hep suppr inactive
Cc1cc(C)c2c(-n3cccc3)c(C(=O)NNS(=O)(=O)c3ccccc3)sc2n1	PGC1a acetyl up 173 | PGC1a hep suppr inconclusive
C[C@@H]1CN([C@@H](C)CO)C(=O)CCCn2cc(nn2)CO[C@H]1CN(C)S(=O)(=O)c1ccccc1	none
Cc1nn(C)c(C)c1N1C(=O)c2cccc3c(Br)ccc(c23)C1=O	none
Nc1ncnc(NCc2ccc(F)cc2)c1[N+](=O)[O-]	none
C#CCN1C(=O)C(O)(CC(=O)c2ccc(OC)c(OC)c2)c2ccccc21 (centres undefined)	none
COc1ccc2nc(N3CCCC(C(=O)NCCCN4CCN(C)CC4)C3)sc2c1 (centres undefined)	none
CC1(C)OC(=O)C(=Cc2ccc[nH]2)C(=O)O1	none
Cc1noc(C)c1NC(=O)N(C)C[C@H]1OCCCC[C@@H](C)Oc2ccc(NC(=O)Cc3ccccc3)cc2C(=O)N([C@@H](C)CO)C[C@@H]1C	none
COc1ccc(Br)cc1CNc1ccccc1	none | G6PC hep suppr inactive | PCK1 hep suppr inactive | PGC1a hep suppr inactive
C=CCn1cccc(/C=C/C(=O)c2ccc(C(C)(C)C)cc2)c1=S	none
O=S(=O)(c1cccc(F)c1)N1CCN(Cc2cc3c(cc2Br)OCCO3)CC1	PGC1a acetyl up 108.0 | G6PC hep suppr inactive | PCK1 hep suppr inactive | PGC1a hep suppr inactive
COc1ccc(N(C(=O)c2csnn2)C(C(=O)NC2CCCC2)c2cccs2)cc1 (centres undefined)	PGC1a acetyl up 53 | G6PC hep suppr inactive | PGC1a hep suppr inconclusive
Cc1ccc(NC(=O)c2c(C)nn(-c3ccccc3)c2Cl)c(C)c1	none
O=C(Nc1ccccc1)Nc1cc(Cl)cc(Cl)c1	none
O=C(c1ccccc1Nc1ccc(SC(F)F)cc1)N1CCCCCC1	PGC1a acetyl up 53 | G6PC hep suppr inactive | PCK1 hep suppr inactive | PGC1a hep suppr inactive
C[C@H](NC(=O)C[C@H]1CC[C@@H](NC(=O)C2CC2)[C@H](CO)O1)c1ccccc1	none
CC(=O)Nc1nonc1-c1nc2ccccc2n1Cc1ccccc1	PGC1a acetyl up 61 | G6PC hep suppr inactive | PCK1 hep suppr inactive | PGC1a hep suppr inconclusive
Cc1noc(C)c1S(=O)(=O)N1CCCC(C(=O)NCC2CCCO2)C1 (centres undefined)	none
C[C@H](CO)N1C[C@H](C)[C@@H](CN(C)C(=O)CCN2CCCCC2)Oc2ncc(C#Cc3ccccn3)cc2C1=O	none
O=C(CN1C(=O)C2C3CC(C(Br)C3Br)C2C1=O)OCC(=O)c1cccc([N+](=O)[O-])c1 (centres undefined)	none
CCC(=O)N(C)C[C@@H]1Oc2ncc(-c3ccc(C(=O)N(C)C)cc3)cc2C(=O)N([C@H](C)CO)C[C@@H]1C	none
CCCCN(C)Cc1c(C)[nH]c2ccccc2c1=O	none
O=C(N/N=C/c1ccc(F)cc1)c1c(O)c2ccccc2[nH]c1=O	none
C[C@@H]1CN([C@H](C)CO)C(=O)CCCn2cc(nn2)CO[C@H]1CN(C)C(=O)Nc1ccc(C(F)(F)F)cc1	none
COc1ccc(-c2nc3c(C)cc(Br)cn3c2Cc2ccc(C)cc2)cc1OC	PGC1a acetyl up inconclusive | G6PC hep suppr inactive | PCK1 hep suppr inactive | PGC1a hep suppr inactive
CCCCN(CCCC)S(=O)(=O)c1ccc2oc(C(=O)N3CCOCC3)c(C)c2c1	PGC1a acetyl up 102 | G6PC hep suppr inactive | PCK1 hep suppr inactive | PGC1a hep suppr inactive
COc1ccc(C(=O)OCC(=O)NCc2ccc3c(c2)OCO3)cc1[N+](=O)[O-]	none
COc1ccccc1Nc1nc(NCCC(C)C)nc(N)c1[N+](=O)[O-]	none
CN(CC(=O)NCC1CCCO1)S(=O)(=O)c1cc(Cl)ccc1Cl (centres undefined)	none
c1coc(CN(Cc2cccs2)Cc2nnnn2C2CCCCC2)c1	PGC1a acetyl up inconclusive | G6PC hep suppr inactive | PCK1 hep suppr inactive | PGC1a hep suppr inconclusive
CC(C)(C)NC(=O)Cn1nnc(-c2ccccc2NC(=O)c2ccco2)n1	none

Screens deposited in PubChem BioAssay by Broad Institute.
